Source: PubChem BioAssay (several laboratories)
The list is not random: actives were taken first. Their share in the collection is about 1.5%.
STAT3 inh: IL-6 driven STAT3 reporter inhibitors, primary screen, U3A cells, luciferase, luminescence, MLSCN library; IL-6 STAT3-luciferase reporter; host cell line lacks STAT1; inhibition, % at 5.5 µM; 190,000 compounds, 0.89% hits; AID 862, 2007;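 active = inhibition above the mean inhibition across all screened compounds plus 3 SD, cut at about 44% in these data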
PPC-1+TRAIL kill: compounds killing PPC-1 cancer cells with TRAIL present, primary screen, TRAIL potentiator project, ATPLite luminescence, uHTS. PPC-1 cells + TRAIL, ATPLite viability luminescence. cell killing (% activity), % at 4 µM or 5 µM. 220,000 compounds, 0.41% hits;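 active = cell killing above 50% in the first pass at 4 µM, then a duplicate retest at 5 µM averaging 50% or more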
TAG inh: inhibitors of triacylglycerol accumulation, primary screen, cell-based, uHTS, fluorescence, H9c2 | H9c2 cells, Nile Red lipid (TAG) fluorescence; cells loaded with 200 µM oleic acid | inhibition, % at 12.5 µM | 230,000 compounds, 0.66% hits;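 active = pattern-corrected inhibition of lipid staining of at least 50% with the nuclear-stain viability signal not falling by more than 50%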
Lipid droplet: inhibitors of hepatocyte lipid droplet formation, primary screen, imaging, high-throughput imaging, BODIPY stain; AML12 mouse hepatocytes, oleate lipid droplets; 240,000 compounds, 0.4% hits; inhibition, % at 6.5 µM;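 active = lipid droplet intensity inhibited by at least 50%, with more than 500 cells counted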
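System: AML12 hepatocytes (mouse). Probe or stimulus: oleic acid at 100 µM to induce lipid droplet formation. Times: overnight treatment with compound plus oleate. Detection: Image-based BODIPY and DAPI two-channel analysis. Evaluation: percent inhibition of filter-corrected integrated lipid droplet intensity per well.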
Platelet DG rel: inhibitors of platelet dense granule secretion, primary screen, cell-based, MLPCN, human platelets; human platelet-rich plasma, SFLLRN dense granule ATP release, luminescence; inhibition, %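 (compounds screened at 7.5 µM in platelet-rich plasma)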; 300,000 compounds, 0.22% hits;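 active = mean replicate score, as percent of positive control, at or above 50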
STAT1 inh-1: STAT1 signaling inhibitors, primary screen, cell-based, HTS, luciferase reporter; NIH 3T3 STAT1-luciferase reporter, IFN-gamma, luminescence; inhibition, % at 5.5 µM; 200,000 compounds, 0.35% hits; AID 920, 2007;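 active = inhibition above a set limit, the mean inhibition across all tested compounds plus 3 SD, cut at about 34% in these data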
STAT1 inh-2: STAT1 signaling inhibitors, confirmation, cell-based, HTS, luciferase reporter | shares compounds with STAT1 inh-1 | NIH 3T3 STAT1-luciferase reporter, IFN-gamma, luminescence | inhibition, % at 5.5 µM | 200 compounds, 55% hits;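 active = triplicate mean inhibition exceeding the hit cutoff computed for the primary STAT1 screen, cut at about 35% in these data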
NFkB inh: NF-kB reporter inhibitors, TNF-alpha stimulated, counter-screen for STAT1 inhibitor project, cell-based, HEK293T, luciferase luminescence | shares compounds with STAT1 inh-1 | TNF-alpha induced | inhibition, % at 5.7 µM | 200 compounds, 30% hits | AID 1303, 2008;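 active = inhibition above the mean of solvent-only control wells plus 3 SD of those wells, cut at about 15% in these data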
STAT3 inh STAT1c: STAT3 reporter inhibition by STAT1 hits, counter-screen for STAT1 inhibitor project, U3A cells, luciferase, luminescence, triplicate | shares compounds with STAT1 inh-1 | IL-6 STAT3 luciferase reporter; cells lacking STAT1 | inhibition, % at 5.7 µM | 200 compounds, 20% hits;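 active = inhibition above the mean of solvent-only control wells plus 3 SD, set per campaign, cut at about 25% in these data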
Numbers stand for hits.

`CC(=O)N1CCN(c2ccccc2NC(=O)COc2ccccc2C)CC1` gave STAT3 inh inactive, PPC-1+TRAIL kill inactive, TAG inh inactive, Lipid droplet inactive, Platelet DG rel inactive and STAT1 inh-1 inactive.
For Cc1ccccc1NC(=O)C(=Cc1ccc(C(=O)O)cc1)C(=O)Nc1ccccc1C the results were STAT3 inh inactive, PPC-1+TRAIL kill inactive, TAG inh inactive, Lipid droplet inactive, Platelet DG rel inactive, STAT1 inh-1 41, STAT1 inh-2 46, NFkB inh inactive and STAT3 inh STAT1c inactive.
Cc1ccc2oc(-c3ccco3)nc2c1 was read as STAT3 inh inactive, PPC-1+TRAIL kill inactive, Platelet DG rel inactive and STAT1 inh-1 inactive.
For COc1ccc(C(=O)Nc2cccnc2)cc1 the results were STAT3 inh inactive, PPC-1+TRAIL kill inactive, Lipid droplet inactive, Platelet DG rel inactive and STAT1 inh-1 inactive.
Screening N#C/C(=N\Nc1cccc([N+](=O)[O-])c1)C(=O)c1ccc(Br)cc1 returned STAT3 inh inactive, PPC-1+TRAIL kill inactive, TAG inh inactive, Lipid droplet inactive, Platelet DG rel inactive, STAT1 inh-1 69, STAT1 inh-2 44, NFkB inh inactive and STAT3 inh STAT1c 29.
`COc1ccc(-c2cc(C(F)(F)F)nc(S(=O)(=O)CCCC(=O)Nc3cccc(O)c3)n2)cc1OC` gave STAT3 inh inactive, PPC-1+TRAIL kill inactive, Lipid droplet inactive, Platelet DG rel inactive, STAT1 inh-1 38, STAT1 inh-2 39, NFkB inh inactive and STAT3 inh STAT1c inactive.
For CCn1c(=O)c2cc(C(=O)N3CCCC3)sc2c2ccccc21 the results were PPC-1+TRAIL kill inactive, Lipid droplet inactive, Platelet DG rel inactive, STAT1 inh-1 56, STAT1 inh-2 47, NFkB inh inactive and STAT3 inh STAT1c inactive.
`COc1ccccc1-c1cc(C(F)(F)F)nc(S(=O)(=O)CCCC(=O)N2CCOCC2)n1` gave STAT3 inh inactive, PPC-1+TRAIL kill inactive, TAG inh inactive, Lipid droplet inactive, Platelet DG rel inactive, STAT1 inh-1 43, STAT1 inh-2 44, NFkB inh inactive and STAT3 inh STAT1c inactive.
`CCOc1nc(OCC)c2[nH]c(C(=O)O)c(Br)c2n1` gave TAG inh inactive.
CCN1/C(=C\C(=S)Nc2ccccc2)Sc2ccccc21 was read as STAT3 inh inactive, TAG inh inactive, Lipid droplet inactive, Platelet DG rel inactive and STAT1 inh-1 inactive.
Screening CC1(C(=O)NS(=O)(=O)c2ccccc2Cl)CCN1C(=O)c1ccco1 (stereo unspecified) returned TAG inh inactive.
Screening CCOCCCn1c(SCC(=O)Nc2ccccc2OC)nc2ccccc2c1=O returned Lipid droplet inactive and Platelet DG rel inactive.
For c1ccc(-c2ccccn2)nc1 the results were STAT3 inh inactive, PPC-1+TRAIL kill inactive, TAG inh inactive, Lipid droplet inactive, Platelet DG rel inactive and STAT1 inh-1 inactive.
`Cc1ccccc1-c1noc(-c2ccc(Cl)cc2)n1` gave STAT3 inh inactive, PPC-1+TRAIL kill inactive, TAG inh inactive, Platelet DG rel inactive and STAT1 inh-1 inactive.
For Cc1ccc(C(=O)Nc2nnc(COCCO)s2)cc1 the results were TAG inh inactive.
For COc1ccc(C(=O)NC2=NCCS2)cc1 the results were Lipid droplet inactive and Platelet DG rel inactive.
C#Cc1ccc([C@H]2C=C(C(=O)OCC=C)O[C@@H](OCC)[C@@H]2CCCO)cc1 was read as PPC-1+TRAIL kill inactive, TAG inh inactive, Lipid droplet inactive, Platelet DG rel inactive, STAT1 inh-1 56, STAT1 inh-2 36, NFkB inh inactive and STAT3 inh STAT1c inactive.
Screening COc1cccc(NC(=O)C2(C)CCN2C(=O)CC2CC2)c1 (stereo unspecified) returned TAG inh inactive.
For COc1cc(NC(=O)C2(C)CCCN2C)cc(OC)c1OC (stereo unspecified) the results were TAG inh inactive.
C#Cc1ccc([C@@H]2C=C(C(=O)OCC=C)O[C@H](OCC)[C@H]2CCCO)cc1 was read as PPC-1+TRAIL kill inactive, TAG inh inactive, Lipid droplet inactive, Platelet DG rel inactive, STAT1 inh-1 37, STAT1 inh-2 inactive, NFkB inh inactive and STAT3 inh STAT1c inactive.
Fc1ccc(-n2nnc(-c3cnc4ccccc4c3)n2)cc1 was read as PPC-1+TRAIL kill inactive, TAG inh inactive, Lipid droplet inactive, Platelet DG rel inactive, STAT1 inh-1 83, STAT1 inh-2 inactive, NFkB inh 76 and STAT3 inh STAT1c 78.
For O=C(/C=C/c1cn(-c2ccccc2)nc1-c1cccnc1)N1CCCC1 the results were STAT3 inh inactive, PPC-1+TRAIL kill inactive, TAG inh inactive, Lipid droplet inactive, Platelet DG rel inactive, STAT1 inh-1 71, STAT1 inh-2 55, NFkB inh 37 and STAT3 inh STAT1c 33.
Screening CCNc1nc(NC(C)(C)C)nc(N2CCCCC2)n1 returned STAT3 inh inactive, PPC-1+TRAIL kill inactive, Lipid droplet inactive, Platelet DG rel inactive, STAT1 inh-1 39, STAT1 inh-2 inactive, NFkB inh inactive and STAT3 inh STAT1c inactive.
For COc1ccc2[nH]c3c(=O)n4c(nc3c2c1)SCCC4 the results were STAT3 inh inactive, PPC-1+TRAIL kill inactive, Lipid droplet inactive, Platelet DG rel inactive, STAT1 inh-1 37, STAT1 inh-2 inactive, NFkB inh inactive and STAT3 inh STAT1c inactive.
Cc1ccccc1S(=O)(=O)NC(=O)C1(C)CCN1C(=O)Cc1ccccc1Cl (stereo unspecified) was read as TAG inh inactive.
For O=c1cc(CSc2nc3ccccc3c(=O)[nH]2)c2ccc(O)cc2o1 the results were STAT3 inh inactive, PPC-1+TRAIL kill inactive, TAG inh inactive, Lipid droplet inactive, Platelet DG rel inactive, STAT1 inh-1 69, STAT1 inh-2 52, NFkB inh inactive and STAT3 inh STAT1c inactive.
